Measurements published in ChEMBL document CHEMBL3739360, “Indoline Amide Glucosides from Portulaca oleracea: Isolation, Structure, and DPPH Radical Scavenging Activity” (J Nat Prod, 2015).

Experiments:
[1] = Antioxidant activity assessed as DPPH radical scavenging activity after 30 mins by plate reader analysis; type: physicochemical; details: for Activity: 0.5 h
Procedure, shortened: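 DPPH radical (150 μM in MeOH, 180 μL) mixed with 20 μL compound in water (solutions 62.5–1000 μM); 30 min, room temperature, dark; absorbance 490 nm. Sample-only blanks in MeOH; water+DPPH and water+MeOH references. Vitamin C as positive control. Scavenging % from corrected absorbances; EC50 by nonlinear regression; triplicate, mean ± SD.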

[2] = Potency index, ratio of vitamin C EC50 to compound EC50 for DPPH radical scavenging activity

Question: What does the source list for O=C(O)[C@@H]1Cc2cc(O)c(O[C@@H]3O[C@H](CO)[C@@H](O)[C@H](O)[C@H]3O)cc2N1C(=O)/C=C/c1ccc(O)cc1?
Answer: EC50 [1]: 35.1 µM; Activity [1]: Dose-dependent effect

Question: Which results are given for COc1cc(/C=C/C(=O)N2c3cc(O[C@@H]4O[C@H](CO[C@@H]5O[C@H](CO)[C@@H](O)[C@H](O)[C@H]5O)[C@@H](O)[C@H](O)[C@H]4O)c(O)cc3C[C@H]2C(=O)O)ccc1O[C@@H]1O[C@H](CO)[C@@H](O)[C@H](O)[C@H]1O?
Answer: EC50 [1]: 40.9 µM; Activity [1]: Dose-dependent effect

Question: Which EC50 [1] does the source give for COc1cc(/C=C/C(=O)N2c3cc(O[C@@H]4O[C@H](CO[C@@H]5O[C@H](CO)[C@@H](O)[C@H](O)[C@H]5OC(=O)/C=C/c5ccc(O)c(O)c5)[C@@H](O)[C@H](O)[C@H]4O)c(O)cc3C[C@H]2C(=O)O)ccc1O here?
Answer: 16.1 µM

Question: What about the Activity [1] of the same molecule?
Answer: Dose-dependent effect

Question: And the Ratio EC50 [2]?
Answer: 2

Question: Which EC50 [1] does the source give for O=C1O[C@H]([C@@H](O)CO)C(O)=C1O [ASCORBIC ACID] here?
Answer: 30.2 µM

Question: Which results are given for COc1cc(/C=C/C(=O)O[C@H]2[C@H](OC[C@H]3O[C@@H](Oc4cc5c(cc4O)C[C@@H](C(=O)O)N5C(=O)/C=C/c4ccc(O[C@@H]5O[C@H](CO)[C@@H](O)[C@H](O)[C@H]5O)cc4)[C@H](O)[C@@H](O)[C@@H]3O)O[C@H](CO)[C@@H](O)[C@@H]2O)ccc1O?
Answer: EC50 [1]: 31.6 µM; Activity [1]: Dose-dependent effect

Question: Which results are given for O=C(O)[C@@H]1Cc2cc(O)c(O[C@@H]3O[C@H](CO[C@@H]4O[C@H](CO)[C@@H](O)[C@H](O)[C@H]4O)[C@@H](O)[C@H](O)[C@H]3O)cc2N1C(=O)/C=C/c1ccc(O[C@@H]2O[C@H](CO)[C@@H](O)[C@H](O)[C@H]2O)cc1?
Answer: EC50 [1]: 43.5 µM; Activity [1]: Dose-dependent effect

Question: For COc1cc(/C=C/C(=O)N2c3cc(O[C@@H]4O[C@H](CO)[C@@H](O)[C@H](O)[C@H]4O)c(O)cc3C[C@H]2C(=O)O)ccc1O[C@@H]1O[C@H](CO)[C@@H](O)[C@H](O)[C@H]1O, which EC50 [1] is on record?
Answer: 34.6 µM

Question: And the Activity [1]?
Answer: Dose-dependent effect

Question: For COc1cc(/C=C/C(=O)N2c3cc(O[C@@H]4O[C@H](CO[C@@H]5O[C@H](CO)[C@@H](O)[C@H](O)[C@H]5O)[C@@H](O)[C@H](O)[C@H]4O)c(O)cc3C[C@H]2C(=O)O)ccc1O, which EC50 [1] is on record?
Answer: 40.1 µM

Question: What about the Activity [1] of the same molecule?
Answer: Dose-dependent effect

Question: With O=C(O)[C@@H]1Cc2cc(O)c(O[C@@H]3O[C@H](CO)[C@@H](O)[C@H](O)[C@H]3O)cc2N1C(=O)/C=C/c1ccc(O[C@@H]2O[C@H](CO)[C@@H](O)[C@H](O)[C@H]2O)cc1 as the molecule, how does the EC50 [1] read?
Answer: 38.3 µM

Question: What about the Activity [1] of the same molecule?
Answer: Dose-dependent effect

Question: Which EC50 [1] does the source give for COc1cc(/C=C/C(=O)OC[C@H]2O[C@@H](OC[C@H]3O[C@@H](Oc4cc5c(cc4O)C[C@@H](C(=O)O)N5C(=O)/C=C/c4ccc(O)cc4)[C@H](O)[C@@H](O)[C@@H]3O)[C@H](O)[C@@H](O)[C@@H]2O)ccc1O here?
Answer: 35.4 µM

Question: And the Activity [1]?
Answer: Dose-dependent effect

Question: Which results are given for O=C(/C=C/c1ccc(O)c(O)c1)O[C@H]1[C@H](OC[C@H]2O[C@@H](Oc3cc4c(cc3O)C[C@@H](C(=O)O)N4C(=O)/C=C/c3ccc(O)cc3)[C@H](O)[C@@H](O)[C@@H]2O)O[C@H](CO)[C@@H](O)[C@@H]1O?
Answer: EC50 [1]: 15.3 µM; Activity [1]: Dose-dependent effect; Ratio EC50 [2]: 2

Question: What does the source list for O=C(O)[C@@H]1Cc2cc(O)c(O[C@@H]3O[C@H](CO[C@@H]4O[C@H](CO)[C@@H](O)[C@H](O)[C@H]4O)[C@@H](O)[C@H](O)[C@H]3O)cc2N1C(=O)/C=C/c1ccc(O)cc1?
Answer: EC50 [1]: 42.9 µM; Activity [1]: Dose-dependent effect

Question: For COc1cc(/C=C/C(=O)O[C@H]2[C@H](OC[C@H]3O[C@@H](Oc4cc5c(cc4O)C[C@@H](C(=O)O)N5C(=O)/C=C/c4ccc(O)cc4)[C@H](O)[C@@H](O)[C@@H]3O)O[C@H](CO)[C@@H](O)[C@@H]2O)ccc1O, which EC50 [1] is on record?
Answer: 29.1 µM

Question: And the Activity [1]?
Answer: Dose-dependent effect

Question: With COc1cc(/C=C/C(=O)N2c3cc(O[C@@H]4O[C@H](CO)[C@@H](O)[C@H](O)[C@H]4O)c(O)cc3C[C@H]2C(=O)O)ccc1O as the molecule, how does the EC50 [1] read?
Answer: 35.1 µM

Question: What about the Activity [1] of the same molecule?
Answer: Dose-dependent effect

Question: For COc1cc(/C=C/C(=O)O[C@H]2[C@H](OC[C@H]3O[C@@H](Oc4cc5c(cc4O)C[C@@H](C(=O)O)N5C(=O)/C=C/c4ccc(O)c(OC)c4)[C@H](O)[C@@H](O)[C@@H]3O)O[C@H](CO)[C@@H](O)[C@@H]2O)ccc1O, which EC50 [1] is on record?
Answer: 27.6 µM

Question: What about the Activity [1] of the same molecule?
Answer: Dose-dependent effect
